Measured values from the RNAGym collection of RNA variant scans (doi:10.1101/gad.245936.114).
Variants at the floor of the assay were thinned out.

B1: tRNA (parent)
chain: CUCUCGGUAGCCAAGUUGGUUUAAGGCGCAAGACUUUAAUUUAUCACUACGAAAUCUUGAGAUCGGGCGUUCGACUCGCCCCCGGGAGAUUUUUUCCUCGAGCAA

Variants of: B1
Assay: nonsense suppression (GFP-seq) (ratio to wild type); higher = more function; SUP4oc tRNA, yeast GFP reporter sort-seq
Outline: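 Yeast carrying genome-integrated SUP4oc tRNA variants from a library with ~3% random mutations were grown in raffinose/galactose medium with 80 mg/L adenine. Each strain also carried a galactose-driven GFP ochre reporter and RFP. Cells were sorted into GFP/RFP bins, and each bin was Illumina-sequenced (phred ≥30). Nonsense suppression (GFPSEQ) is the bin median GFP/RFP, weighted by each variant's estimated cell share per bin, relative to wild-type SUP4oc; variants needed ≥100 reads and ≥30 cells.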

**Q.** Which nonsense suppression does the source give for CUCUCGGUAGCCAAGUUGGUUUAAGGCGCAUGACUUUAAUUUAUCACUACGAAAUCUUGAGAUCGGGCGUUCCACUCGCCGCCGGGAGAUUUUUUCCUCGAGCAA [A31U G73C C81G] here?
**A.** ≤ 0.026

**Q.** With CUCUCGGUAGCCAAGUUGGUUUAAGGCGCAUGACUUUAAUUUAUCACUACGAAAUCUUAAGAUCGGGCGUUCGACUCGCUCCCGGGAGAUUUUUUCCUCGAGCAA [A31U G59A C80U] as the variant, how does the nonsense suppression read?
**A.** ≤ 0.026

**Q.** With CUCUCGGUAGCCAAGUUGGUUUAAGGCGCAAUACUUUAAUUUAUCACUACGAAAUCUUGAGAUCGAGCGUUCGACUCGCCCCCGGGAGAUUUUUUCCUCGAGCAA [G32U G66A] as the variant, how does the nonsense suppression read?
**A.** ≤ 0.026

**Q.** For CUCUCGGUAGCCAAGUUGGUUUAAGGCGCAACACUUUAAUUUAUCACUACGAAAUCUUGAGUUCCGGCGUUCGACUCGCACCCGGGAAAUUUUUUCCUCGAGCAA [G32C A62U G65C C80A G88A], which nonsense suppression is on record?
**A.** ≤ 0.026

**Q.** Which nonsense suppression does the source give for CUCUCGGUAGCCAAGUUGGUUUAAGGCGCAAGGCUUUAAUUUAUCACUACGAAAUCUUGAGAUCGGGCGUUCGACUCGCCCCCGGGAGAUUUUUUCCUCGAGCAA [A33G] here?
**A.** 0.346

**Q.** Which nonsense suppression does the source give for CUCUCGGUAGCCAAGUUGGUUUAAGGCGCAAGCCUUUAAUUUAUCACUACGAAAUCUUGAGAACGGGCGUUCGACUCGCCCCCGGGAGAUUUUUUCCUCGAGCAA [A33C U63A] here?
**A.** ≤ 0.026

**Q.** Which nonsense suppression does the source give for CUCUCGGUAGCCAAGUUGGUUUAAGGCGCAAGGCUUUAAUUUAUCACUACGAAGUCUUGAGAUCGGGCGUUCGCCUCGCCCCCGGGAGAUUUUUUCCUCGAGCAA [A33G A54G A74C] here?
**A.** ≤ 0.026

**Q.** Which nonsense suppression does the source give for CUCUCGGUAGCCAAGUUGGUUUAAGGCGCAACAGCUUAAUUUAUCACUACGAAAUCUUGAGAUCGGGCGUUCGACUCGCCCCCGGGAGAUUUUUUCCUCGAGCAA [G32C C34G U35C] here?
**A.** ≤ 0.026

**Q.** For CUCUCGGUAGCCAAGUUGGUUUAAGGCGCAAGCCUUUAAUUUAUCACUACGAAAUCUUGAAGUCGGGCGUUCCACUCGCCCCCGGGAGAUUUUUUCCUCGAGCAA [A33C G61A A62G G73C], which nonsense suppression is on record?
**A.** ≤ 0.026

**Q.** Which nonsense suppression does the source give for CUCUCGGUAGCCAAGUUGGUUUAAGGCGCAACACUUUAAUUUAUCACUACGAAAUCUUGAGACCGGGCGUUCGACUCGCCCCCGGGAGAUUUUUUCCUCGAGCAA [G32C U63C] here?
**A.** ≤ 0.026

**Q.** With CUCUCGGUAGCCAAGUUGGUUUAAGGCGCAUGACUUUAAUUUAUCACUACGAAACCUUGAGAUCGGGCGUUCGACUCGCCCCCGGGAGAUUUUUUCCUCGAGCAA [A31U U55C] as the variant, how does the nonsense suppression read?
**A.** 0.0547

**Q.** For CUCUCGGUAGCCAAGUUGGUUUAAGGCGCAACACUUUAAUUUAUCACUACGAAAUGUUGCGAUCGGGCGUUCGACUCGCCCCCGGGAGAUUUUUUCCUCGAGCAA [G32C C56G A60C], which nonsense suppression is on record?
**A.** 0.275

**Q.** Which nonsense suppression does the source give for CUCUCGGUAGCCAAGUUGGUUUAAGGCGCAAGCCUUUAAUUUAUCACUACGAAAUAUUGAGAUCGGGCGUUCGACUCACCCCCGGGAGAUUUUUUCCUCGAGCAA [A33C C56A G78A] here?
**A.** ≤ 0.026

**Q.** For CUCUCGGUAGCCAAGUUGGUUUAAGGCGCAUGACUUUAAUUUAUCACUACGAAAUCUUGAGAUCGGGCGCUCGACUCGCCCCCGGGAGAUUUUUUCCUCGAGCAA [A31U U70C], which nonsense suppression is on record?
**A.** ≤ 0.026

**Q.** With CUCUCGGUAGCCAAGUUGGUUUAAGGCGCAUGACUUUAAUUUAUCACUACGAAAUCUUGAGAUCGGGCGAUCGACUCGCCCCCGGGAGAUUUUUUCCUCGAGCAA [A31U U70A] as the variant, how does the nonsense suppression read?
**A.** ≤ 0.026

**Q.** With CUCUCGGUAGCCAAGUUGGUUUAAGGCGCAAGGCUUUAAUUUAUCACUACGAAAUCUUGAGAUCGGGCGUUCGCCUCGCACCCGGGAGAUUUUUUCCUCGAGCAA [A33G A74C C80A] as the variant, how does the nonsense suppression read?
**A.** ≤ 0.026

**Q.** Which nonsense suppression does the source give for CUCUCGGUAGCCAAGUUGGUUUAAGGCGCAACACUUUAAUUUAUCACUACGAAAUCUUGAGAUCGGGCGUUCGACACGCCCCCGGGAGAUUUUUUCCUCGAGCAA [G32C U76A] here?
**A.** ≤ 0.026

**Q.** Which nonsense suppression does the source give for CUCUCGGUAGCCAAGUUGGUUUAAGGCGCAAAACUUUAAUUUAUCACUACGAAAUCUUGAGAUCGGGCGAUAGACUCGCCCCCGGGAGAUUUUUUCCUCGAGCAA [G32A U70A C72A] here?
**A.** ≤ 0.026

**Q.** With CUCUCGGUAGCCAAGUUGGUUUAAGGCGCAUGACUUUAAUUUAUCACUACGAAAUCUUGAGAACGGGCGUUCGACUCGCCCCCGGGAGAUUUUUUCCUCGAGCAA [A31U U63A] as the variant, how does the nonsense suppression read?
**A.** 0.0391

**Q.** With CUCUCGGUAGCCAAGUUGGUUUAAGGCGCAUGACUUUAAUUUAUCACUACGAAAUCUUGAGAGCGGGCGUUCGACUCGCCCCCGGGAGAUUUUUUCCUCGAGCAA [A31U U63G] as the variant, how does the nonsense suppression read?
**A.** 0.0763

**Q.** Which nonsense suppression does the source give for CUCUCGGUAGCCAAGUUGGUUUAAGGCGCAAUACUUUAAUUUAUCACUACGAAAUCUUGAGAACGGGCGUUCGACUCGCCCUCGGGAGAUUUUUUCCUCGAGCAA [G32U U63A C82U] here?
**A.** 0.0283

**Q.** For CUCUCGGUAGCCAAGUUGGUUUAAGGCGCAACACUUUAAUUUAUCACUACGAAAUCUUGAGGUCGGGCGUUCGACUCGCUCCCGGGAGAUUUUUUCCUCGAGCAA [G32C A62G C80U], which nonsense suppression is on record?
**A.** ≤ 0.026

**Q.** Which nonsense suppression does the source give for CUCUCGGUAGCCAAGUUGGUUUAAGGCGCAAGGCUUUAAUUUAUCACUACGAAAUCUUGAGAUCGGGCGUUCGACUCGCCCCCGGGUUAUUUUUUCCUCGAGCAA [A33G A87U G88U] here?
**A.** ≤ 0.026

**Q.** Which nonsense suppression does the source give for CUCUCGGUAGCCAAGUUGGUUUAAGGCGCAAGCCUUUAAUUUAUCACUACGAAACCUUGAGAUGGGGCGUUCGACCCGCCCCCGGGAGAUUUUUUCCUCGAGCAA [A33C U55C C64G U76C] here?
**A.** ≤ 0.026

**Q.** For CUCUCGGUAGCCAAGUUGGUUUAAGGCGCAAUACUUUAAUUUAUCACUACGAAAUCUUGAGAUCGGGCGUCCGACUCGCCCCCAGGAGAUUUUUUCCUCGAGCAA [G32U U71C G84A], which nonsense suppression is on record?
**A.** ≤ 0.026

**Q.** With CUCUCGGUAGCCAAGUUGGUUUAAGGCGCAAGCCUUUAAUUUAUCACUACGAAAUAUGGAGAUCGGGCGUUCGACUCGCCCCCGUGAGAUUUUUUCCUCGAGCAA [A33C C56A U58G G85U] as the variant, how does the nonsense suppression read?
**A.** ≤ 0.026

**Q.** Which nonsense suppression does the source give for CUCUCGGUAGCCAAGUUGGUUUAAGGCGCAAUACUUUAAUUUAUCACUACGAAAGCUUGAGCUCGGGCGUUCGACUCGCCCCCGGGAGAUUUUUUCCUCGAGCAA [G32U U55G A62C] here?
**A.** ≤ 0.026
